The target in data set [1] is T1, Histone deacetylase 8 (Homo sapiens, UniProt Q9BY41).
T1 sequence (Q9BY41 whole entry): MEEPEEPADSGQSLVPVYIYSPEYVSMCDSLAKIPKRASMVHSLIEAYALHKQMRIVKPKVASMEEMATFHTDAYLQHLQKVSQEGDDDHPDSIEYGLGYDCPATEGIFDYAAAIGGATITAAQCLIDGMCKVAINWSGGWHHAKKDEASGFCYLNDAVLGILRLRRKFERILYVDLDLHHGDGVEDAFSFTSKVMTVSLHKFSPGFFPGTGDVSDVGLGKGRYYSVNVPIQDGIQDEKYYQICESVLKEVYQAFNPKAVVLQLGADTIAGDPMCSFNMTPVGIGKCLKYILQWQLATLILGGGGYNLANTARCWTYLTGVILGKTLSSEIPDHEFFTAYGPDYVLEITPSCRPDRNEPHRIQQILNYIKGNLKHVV
As to the kind of experiment: Inhibition of recombinant C-terminal His-tagged human HDAC8 (1 to 377 residues) expressed in Baculovirus infected insect cells using RHK-K(Ac)-AMC as substrate by fluorimetric assay.

Data set [2] has as its target T2, Histone deacetylase 11 (Homo sapiens, UniProt Q96DB2).
T2 sequence (Q96DB2 whole entry): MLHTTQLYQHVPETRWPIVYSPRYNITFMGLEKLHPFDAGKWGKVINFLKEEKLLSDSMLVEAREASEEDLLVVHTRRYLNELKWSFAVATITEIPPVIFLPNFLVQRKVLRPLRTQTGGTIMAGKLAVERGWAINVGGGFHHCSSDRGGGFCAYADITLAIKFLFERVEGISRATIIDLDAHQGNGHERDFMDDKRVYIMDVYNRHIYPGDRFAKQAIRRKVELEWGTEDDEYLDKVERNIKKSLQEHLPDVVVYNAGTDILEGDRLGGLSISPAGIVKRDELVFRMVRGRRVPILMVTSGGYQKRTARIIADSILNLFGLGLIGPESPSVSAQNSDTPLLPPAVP
As to the kind of experiment: Inhibition of recombinant C-terminal His-tagged human HDAC11 (1 to 347 residues) expressed in Baculovirus infected insect cells using RHKK-Ac as substrate by fluorimetric assay.

For data set [3], the species on record is Homo sapiens. The data set can be described thus: Selectivity ratio of IC50 for human HDAC10 to IC50 for recombinant N-terminal GST-tagged human HDAC6 (1 to 1215 residues).
Data set [4] deals with Kasumi 1. As to the kind of experiment: Antiproliferative activity against human Kasumi-1 cells after 72 hrs by resazurin dye-based assay. The format is functional, cell-based. Conditions: Kasumi 1, 72 h. An outline of the steps: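 KASUMI-1 cells incubated with compounds for 72 hr; viability read with resazurin reagent. IC50 taken as the mean of three experiments, each run in duplicate.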

Data set [5] in a line: Drug uptake in zebrafish embryo vasculature at 1 to 20 uM administered from 24 to 50 hrs post fertilization for 24 hrs and measured after 72 hrs by fluorescence microscopic analysis. The format is ADME, Danio rerio. Conditions: in vivo. An outline of the steps: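 Zebrafish embryos treated with 1, 10 or 20 µM from 24–50 hpf, with 0 µM controls; trunk and tail imaged at 72 hpf by fluorescence microscopy (λex 480 nm, λem 517 nm).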

The species entered for data set [6] is Homo sapiens. The data set can be described thus: Selectivity ratio of IC50 for recombinant full length C-terminal GST-tagged human HDAC2 (1 to 488 residues) to IC50 for recombinant N-terminal GST-tagged human HDAC6 (1 to 1215 residues).
Data set [7] deals with Histone deacetylase 2 (Homo sapiens, UniProt Q92769). The data set can be described thus: Inhibition of recombinant full length C-terminal GST-tagged human HDAC2 (1 to 488 residues) expressed in insect cells using RHK-K(Ac)-AMC as substrate by fluorimetric assay.
Histone deacetylase 2, sequence (Q92769 whole entry, the tested form may be a part): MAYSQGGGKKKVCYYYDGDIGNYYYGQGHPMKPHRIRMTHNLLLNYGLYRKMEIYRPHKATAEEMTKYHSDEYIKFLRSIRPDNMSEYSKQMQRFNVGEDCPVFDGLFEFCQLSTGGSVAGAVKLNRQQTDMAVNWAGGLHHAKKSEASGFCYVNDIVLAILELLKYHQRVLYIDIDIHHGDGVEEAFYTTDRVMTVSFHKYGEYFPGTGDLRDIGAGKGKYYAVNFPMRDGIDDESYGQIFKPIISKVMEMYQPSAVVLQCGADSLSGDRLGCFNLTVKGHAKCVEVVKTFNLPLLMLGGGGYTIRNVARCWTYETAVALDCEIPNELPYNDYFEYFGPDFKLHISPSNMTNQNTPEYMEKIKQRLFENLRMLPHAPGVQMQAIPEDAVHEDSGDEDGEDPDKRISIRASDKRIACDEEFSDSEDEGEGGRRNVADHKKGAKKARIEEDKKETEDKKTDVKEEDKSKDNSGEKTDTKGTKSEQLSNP
Data set [8] addresses Histone deacetylase 3/Nuclear receptor corepressor 2 (HDAC3/NCoR2) (Homo sapiens, UniProt O15379). The format is cell-based.
The species entered for data set [9] is Homo sapiens. The data set can be described thus: Selectivity ratio of IC50 for human recombinant full length C-terminal His-tagged HDAC3 (1 to 428 residues)/N-terminal GST-tagged NCOR2 (395 to 489 residues) to IC50 for recombinant N-terminal GST-tagged human HDAC6 (1 to 1215 residues).
For data set [10], the system named is Danio rerio. As to the kind of experiment: Antiangiogenic activity in zebrafish embryo assessed as effect on blood vessel development at 10 uM administered from 24 to 50 hrs post fertilization for 24 hrs and measured after 72 hrs by alkaline phosphatase assay. The format is functional, organism-based. An outline of the steps:
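Zebrafish embryos exposed at 10 µM from 24–50 hpf alongside vehicle-only controls; at 72 hpf embryos stained with alkaline phosphatase to visualise blood vessels.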

The nature of data set [11]: Drug uptake in human A549 cells cytoplasm at 1 uM after 2 hrs by naphthalimide dye-based inverted light fluorescence confocal microscopic analysis. Conditions: a549, 2 h. It counts as ADME, subcellular. An outline of the steps:
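A549 cells incubated 2 hours with compound at 1 µM; intracellular distribution imaged by confocal microscopy with 405 nm laser excitation, emission collected at 460–560 nm.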

The species named for data set [12] is Homo sapiens. The data set can be described thus: Selectivity ratio of IC50 for human HDAC9 to IC50 for recombinant N-terminal GST-tagged human HDAC6 (1 to 1215 residues).
Data set [13] concerns the target Histone deacetylase 9 (Homo sapiens, UniProt Q9UKV0). The data set can be described thus: Inhibition of human HDAC9 using Boc-Lys(trifluoroacetyl)-AMC as substrate by fluorimetric assay.
The species entered for data set [14] is Homo sapiens. The data set can be described thus: Selectivity ratio of IC50 for recombinant full length C-terminal FLAG/His-tagged human HDAC1 (1 to 482 residues) to IC50 for recombinant N-terminal GST-tagged human HDAC6 (1 to 1215 residues).
In data set [15] the target is T3, Polyamine deacetylase HDAC10 (Homo sapiens, UniProt Q969S8).
T3 sequence (Q969S8 whole entry): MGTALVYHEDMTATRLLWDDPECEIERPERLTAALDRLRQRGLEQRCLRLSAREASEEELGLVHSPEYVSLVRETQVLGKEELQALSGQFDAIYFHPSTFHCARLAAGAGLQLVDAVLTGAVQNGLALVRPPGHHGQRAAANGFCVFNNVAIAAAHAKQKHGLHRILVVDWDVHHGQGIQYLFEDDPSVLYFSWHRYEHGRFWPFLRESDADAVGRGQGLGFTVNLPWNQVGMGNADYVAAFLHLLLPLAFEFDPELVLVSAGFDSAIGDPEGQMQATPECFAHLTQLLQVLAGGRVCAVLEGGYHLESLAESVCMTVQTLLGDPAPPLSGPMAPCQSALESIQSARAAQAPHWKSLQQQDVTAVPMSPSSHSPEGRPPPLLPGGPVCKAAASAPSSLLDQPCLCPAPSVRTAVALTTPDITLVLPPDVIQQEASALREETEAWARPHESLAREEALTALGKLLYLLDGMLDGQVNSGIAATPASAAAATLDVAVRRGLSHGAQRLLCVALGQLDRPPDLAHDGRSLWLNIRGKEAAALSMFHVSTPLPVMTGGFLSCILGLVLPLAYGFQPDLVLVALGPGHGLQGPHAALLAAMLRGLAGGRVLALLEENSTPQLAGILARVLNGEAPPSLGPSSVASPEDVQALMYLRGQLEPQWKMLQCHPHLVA
As to the kind of experiment: Inhibition of human HDAC10 using RHKK-Ac as substrate by fluorimetric assay.

Data set [16] deals with Histone deacetylase 5 (Homo sapiens, UniProt Q9UQL6). The data set can be described thus: Inhibition of recombinant C-terminal His-tagged human HDAC5 (656 to 1122 residues) expressed in insect cells using Boc-K(Ac)-AMC as substrate by fluorimetric assay.
Histone deacetylase 5, sequence (Q9UQL6 whole entry, the tested form may be a part): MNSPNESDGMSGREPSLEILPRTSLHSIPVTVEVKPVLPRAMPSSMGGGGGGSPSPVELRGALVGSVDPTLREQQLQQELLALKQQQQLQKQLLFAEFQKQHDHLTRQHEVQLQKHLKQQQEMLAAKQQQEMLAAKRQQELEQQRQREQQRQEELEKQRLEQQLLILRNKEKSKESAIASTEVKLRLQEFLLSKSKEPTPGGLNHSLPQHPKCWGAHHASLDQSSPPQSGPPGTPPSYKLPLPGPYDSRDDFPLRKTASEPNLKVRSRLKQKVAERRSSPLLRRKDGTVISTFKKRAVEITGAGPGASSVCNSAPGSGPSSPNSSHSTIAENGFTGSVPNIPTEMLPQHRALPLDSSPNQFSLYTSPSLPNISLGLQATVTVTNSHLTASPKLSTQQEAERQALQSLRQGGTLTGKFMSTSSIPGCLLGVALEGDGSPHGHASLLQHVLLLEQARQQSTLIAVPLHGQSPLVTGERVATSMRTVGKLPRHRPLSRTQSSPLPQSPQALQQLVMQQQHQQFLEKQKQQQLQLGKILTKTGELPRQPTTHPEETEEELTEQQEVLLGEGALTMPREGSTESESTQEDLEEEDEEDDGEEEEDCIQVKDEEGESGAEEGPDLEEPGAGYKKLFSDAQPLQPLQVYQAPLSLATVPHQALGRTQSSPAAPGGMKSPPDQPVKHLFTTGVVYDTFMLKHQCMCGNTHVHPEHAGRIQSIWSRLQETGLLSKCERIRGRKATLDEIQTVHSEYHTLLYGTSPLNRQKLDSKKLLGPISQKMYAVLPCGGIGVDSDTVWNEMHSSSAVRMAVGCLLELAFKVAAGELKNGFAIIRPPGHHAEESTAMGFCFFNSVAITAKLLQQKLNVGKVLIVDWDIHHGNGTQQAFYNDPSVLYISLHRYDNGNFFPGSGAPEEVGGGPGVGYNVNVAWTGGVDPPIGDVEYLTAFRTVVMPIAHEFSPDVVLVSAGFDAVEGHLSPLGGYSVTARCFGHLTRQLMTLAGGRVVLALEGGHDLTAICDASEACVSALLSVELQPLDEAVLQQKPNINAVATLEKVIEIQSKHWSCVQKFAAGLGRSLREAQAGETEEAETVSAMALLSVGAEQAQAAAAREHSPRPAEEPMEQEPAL

Calls of active or inactive are those of the source. No cut-off for these calls is given here.

Histone deacetylase 3/Nuclear receptor corepressor 2 (HDAC3/NCoR2), sequence (O15379 whole entry, the tested form may be a part): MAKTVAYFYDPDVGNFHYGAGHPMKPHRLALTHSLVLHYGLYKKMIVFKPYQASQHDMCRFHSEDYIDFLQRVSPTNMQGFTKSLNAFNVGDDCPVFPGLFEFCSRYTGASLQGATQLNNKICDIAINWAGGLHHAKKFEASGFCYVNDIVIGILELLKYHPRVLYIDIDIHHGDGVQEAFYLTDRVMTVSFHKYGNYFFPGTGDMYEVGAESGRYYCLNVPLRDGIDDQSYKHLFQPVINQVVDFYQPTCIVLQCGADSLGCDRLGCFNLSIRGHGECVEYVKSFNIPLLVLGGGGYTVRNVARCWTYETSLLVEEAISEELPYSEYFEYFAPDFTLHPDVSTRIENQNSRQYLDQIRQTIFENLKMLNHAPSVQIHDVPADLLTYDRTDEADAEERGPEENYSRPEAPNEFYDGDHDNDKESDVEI
Histone deacetylase 3/Nuclear receptor corepressor 2 (HDAC3/NCoR2), sequence (Q9Y618 whole entry, further chain, the tested form may be a part): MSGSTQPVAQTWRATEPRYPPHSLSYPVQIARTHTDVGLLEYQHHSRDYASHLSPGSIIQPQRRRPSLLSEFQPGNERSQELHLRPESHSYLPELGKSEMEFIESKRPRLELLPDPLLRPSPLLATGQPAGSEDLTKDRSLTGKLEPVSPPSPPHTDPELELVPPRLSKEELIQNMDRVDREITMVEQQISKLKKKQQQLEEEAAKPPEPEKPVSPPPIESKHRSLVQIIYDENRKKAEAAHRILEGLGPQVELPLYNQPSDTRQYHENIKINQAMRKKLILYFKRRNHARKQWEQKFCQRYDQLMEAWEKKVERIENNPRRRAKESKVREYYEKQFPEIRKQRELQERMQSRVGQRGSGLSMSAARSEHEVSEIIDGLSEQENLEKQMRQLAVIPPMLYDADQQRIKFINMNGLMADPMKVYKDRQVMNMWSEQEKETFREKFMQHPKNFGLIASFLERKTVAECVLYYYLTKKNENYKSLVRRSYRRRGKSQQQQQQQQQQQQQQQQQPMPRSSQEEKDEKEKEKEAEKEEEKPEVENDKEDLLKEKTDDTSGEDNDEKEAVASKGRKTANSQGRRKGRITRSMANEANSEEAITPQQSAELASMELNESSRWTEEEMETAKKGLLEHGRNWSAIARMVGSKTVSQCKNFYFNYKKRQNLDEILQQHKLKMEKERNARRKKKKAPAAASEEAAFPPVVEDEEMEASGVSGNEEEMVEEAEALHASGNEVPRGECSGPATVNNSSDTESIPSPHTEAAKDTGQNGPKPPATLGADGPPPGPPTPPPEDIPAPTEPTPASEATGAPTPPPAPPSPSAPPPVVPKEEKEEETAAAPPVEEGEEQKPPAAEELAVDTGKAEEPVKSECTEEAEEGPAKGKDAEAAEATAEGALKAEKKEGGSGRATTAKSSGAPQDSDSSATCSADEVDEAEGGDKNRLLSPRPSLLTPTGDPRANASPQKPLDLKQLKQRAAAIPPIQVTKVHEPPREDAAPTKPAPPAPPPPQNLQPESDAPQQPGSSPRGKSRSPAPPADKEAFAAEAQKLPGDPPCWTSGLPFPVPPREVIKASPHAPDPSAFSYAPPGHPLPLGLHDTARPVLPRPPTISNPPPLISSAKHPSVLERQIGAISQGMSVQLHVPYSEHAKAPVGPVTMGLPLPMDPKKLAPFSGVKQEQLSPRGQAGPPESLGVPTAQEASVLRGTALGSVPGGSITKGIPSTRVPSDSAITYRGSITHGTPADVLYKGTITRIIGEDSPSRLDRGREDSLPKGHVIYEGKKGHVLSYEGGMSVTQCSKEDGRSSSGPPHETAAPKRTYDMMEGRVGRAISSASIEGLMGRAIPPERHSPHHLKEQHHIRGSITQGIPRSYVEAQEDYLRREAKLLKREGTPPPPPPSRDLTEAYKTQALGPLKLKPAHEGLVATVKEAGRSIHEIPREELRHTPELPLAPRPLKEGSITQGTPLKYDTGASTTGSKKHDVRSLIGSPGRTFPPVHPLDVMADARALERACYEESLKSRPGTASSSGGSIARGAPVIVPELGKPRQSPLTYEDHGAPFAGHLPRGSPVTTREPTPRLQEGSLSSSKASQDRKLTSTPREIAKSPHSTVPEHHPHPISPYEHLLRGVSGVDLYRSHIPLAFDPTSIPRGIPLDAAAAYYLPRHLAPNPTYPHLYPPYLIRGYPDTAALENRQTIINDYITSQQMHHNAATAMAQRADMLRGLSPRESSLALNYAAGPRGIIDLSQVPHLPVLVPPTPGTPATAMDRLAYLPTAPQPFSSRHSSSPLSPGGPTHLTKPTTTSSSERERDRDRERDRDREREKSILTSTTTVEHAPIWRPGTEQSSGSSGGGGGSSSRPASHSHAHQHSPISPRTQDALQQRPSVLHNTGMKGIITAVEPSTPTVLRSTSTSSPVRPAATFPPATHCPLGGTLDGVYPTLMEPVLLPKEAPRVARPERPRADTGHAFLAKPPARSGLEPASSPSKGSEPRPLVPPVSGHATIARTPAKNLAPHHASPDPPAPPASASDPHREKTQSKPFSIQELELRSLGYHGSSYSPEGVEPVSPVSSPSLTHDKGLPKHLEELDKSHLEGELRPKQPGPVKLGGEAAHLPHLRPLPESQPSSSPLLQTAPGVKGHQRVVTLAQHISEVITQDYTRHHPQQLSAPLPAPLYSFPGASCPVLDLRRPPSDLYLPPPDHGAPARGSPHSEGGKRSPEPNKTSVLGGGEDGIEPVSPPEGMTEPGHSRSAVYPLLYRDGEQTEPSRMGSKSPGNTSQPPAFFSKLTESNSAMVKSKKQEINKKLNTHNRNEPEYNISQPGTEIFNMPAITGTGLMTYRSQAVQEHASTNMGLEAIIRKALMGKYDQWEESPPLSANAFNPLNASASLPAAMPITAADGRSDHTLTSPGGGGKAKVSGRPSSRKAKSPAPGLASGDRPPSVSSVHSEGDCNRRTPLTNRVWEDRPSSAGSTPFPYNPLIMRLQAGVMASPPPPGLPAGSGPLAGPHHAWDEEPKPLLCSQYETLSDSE

As a reminder, the IC50 is the point on the concentration scale where inhibition reaches its midpoint. On to `O=C(CCCCCN1C(=O)c2cccc3c(NCc4ccccc4)ccc(c23)C1=O)NO`, for which the IC50 in data set [1] was 2460 nM; in [2] it was 150 nM; in data set [4], 360 nM; in [7] it was 850 nM; in [8], 360 nM; in data set [13], 9.3 µM. Besides, the concentration for half-maximal inhibition (IC50) stood at 660 nM in data set [15] and 3.4 µM in data set [16]. Besides, the Ratio IC50 in data set [3] is 190; in data set [6], 240; in data set [9], 100 to 103; in [12], greater than 2000; in data set [14] it was 560 to 566. In addition, the Drug uptake entry in data set [5] and in data set [11] was “Active” in each case. Moreover, the result in data set [10] was Active.

With `CCCNc1ccc2c3c(cccc13)C(=O)N(CCCCCC(=O)NO)C2=O`, the IC50 in data set [1] was 1520 nM; in data set [2], 80 nM; in [4], 96 nM; in [7], 420 nM; in data set [8], 110 nM; in [13], greater than 10 µM. Moreover, the 50% inhibitory concentration (IC50) in data set [15] was 320 nM; in data set [16], 5.3 µM. Besides, the Ratio IC50 in [3] is 67; in [6], 88; in data set [9] it was 23; in [12], greater than 2000; in data set [14], 120 to 123. The Drug uptake result in data set [5] and in [11] was “Active” throughout. The result in [10] was Active.

For the origin of these results see ChEMBL document CHEMBL4325904 (Eur J Med Chem, 2019).
